The results in this text go back to ChEMBL document CHEMBL2177098, “Synthesis and evaluation of novel ¹⁸F labeled 2-pyridinylbenzoxazole and 2-pyridinylbenzothiazole derivatives as ligands for positron emission tomography (PET) imaging of β-amyloid plaques” (J Med Chem, 2012).

Test [1] has as its target Amyloid-beta precursor protein (Homo sapiens) (UniProt P05067). The test can be described thus: Binding affinity to amyloid beta plaques in Alzheimer patient brain at 370 KBq/100 ul after 1 hr by autoradiographic analysis. Conditions: tested as the 18F-labelled form.
The species named for test [2] is Mus musculus. The test can be described thus: Binding affinity to amyloid beta plaques in transgenic C57BL6 mouse hippocampus expressing APP Swedish mutant/PSEN1 at 370 KBq/100 ul after 1 hr by thioflavinS-staining method. Conditions: tested as the 18F-labelled form. The test is classed as tissue-based. Summed up:
(§1)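 Paraffin brain sections from 12-month-old Tg mice (C57BL6, APPswe/PSEN1) and age-matched controls, deparaffinized through xylene and graded ethanol, then PBS (0.2 M, pH 7.4) 30 min. Incubated with 18F tracer (370 KBq per 100 μL) 1 h at room temperature, washed in 40% EtOH, rinsed in water, then phosphor plate exposure 2 h. The same sections were afterwards stained with 0.125% thioflavin S in 10% EtOH for 3 min and washed in 40% EtOH.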

For test [3], the species on record is Mus musculus. The test can be described thus: Binding affinity to amyloid beta plaques in transgenic C57BL6 mouse cortex expressing APP Swedish mutant/PSEN1 at 370 KBq/100 ul after 1 hr by autoradiographic analysis. As to conditions: tested as the 18F-labelled form. In outline:
as §1

For test [4], the species on record is Mus musculus. As to the kind of experiment: Binding affinity to amyloid beta plaques in transgenic C57BL6 mouse hippocampus expressing APP Swedish mutant/PSEN1 at 370 KBq/100 ul after 1 hr by autoradiographic analysis. Format: tissue-based. As to conditions: tested as the 18F-labelled form. In outline: as §1
The species named for test [5] is Mus musculus. As to the kind of experiment: Binding affinity to amyloid beta plaques in transgenic C57BL6 mouse cortex expressing APP Swedish mutant/PSEN1 at 370 KBq/100 ul after 1 hr by thioflavinS-staining method. Conditions: tested as the 18F-labelled form. In outline:
as §1

Test [6] is described as follows: Displacement of [125I]-IMPY from amyloid beta (1 to 42) fibrils after 2 hrs by gamma-counting analysis. Summed up:
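Competition binding with aggregated Aβ1-42 fibrils and [125I]IMPY (60000−100000 cpm/100 μL) in 0.05% BSA (1 mL total); inhibitors 10⁻⁴−10^−8.5 M in ethanol. Incubated 37 °C for 2 h, then GF/B vacuum filtration with PBS (0.02 M, pH 7.4) washes and γ counting. Three repeats; IC50 converted to Ki by Cheng−Prusoff.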

Calls of active or inactive are those of the source. The rule behind the calls is not given here.

Chain of Amyloid-beta precursor protein (Homo sapiens) (P05067 whole entry): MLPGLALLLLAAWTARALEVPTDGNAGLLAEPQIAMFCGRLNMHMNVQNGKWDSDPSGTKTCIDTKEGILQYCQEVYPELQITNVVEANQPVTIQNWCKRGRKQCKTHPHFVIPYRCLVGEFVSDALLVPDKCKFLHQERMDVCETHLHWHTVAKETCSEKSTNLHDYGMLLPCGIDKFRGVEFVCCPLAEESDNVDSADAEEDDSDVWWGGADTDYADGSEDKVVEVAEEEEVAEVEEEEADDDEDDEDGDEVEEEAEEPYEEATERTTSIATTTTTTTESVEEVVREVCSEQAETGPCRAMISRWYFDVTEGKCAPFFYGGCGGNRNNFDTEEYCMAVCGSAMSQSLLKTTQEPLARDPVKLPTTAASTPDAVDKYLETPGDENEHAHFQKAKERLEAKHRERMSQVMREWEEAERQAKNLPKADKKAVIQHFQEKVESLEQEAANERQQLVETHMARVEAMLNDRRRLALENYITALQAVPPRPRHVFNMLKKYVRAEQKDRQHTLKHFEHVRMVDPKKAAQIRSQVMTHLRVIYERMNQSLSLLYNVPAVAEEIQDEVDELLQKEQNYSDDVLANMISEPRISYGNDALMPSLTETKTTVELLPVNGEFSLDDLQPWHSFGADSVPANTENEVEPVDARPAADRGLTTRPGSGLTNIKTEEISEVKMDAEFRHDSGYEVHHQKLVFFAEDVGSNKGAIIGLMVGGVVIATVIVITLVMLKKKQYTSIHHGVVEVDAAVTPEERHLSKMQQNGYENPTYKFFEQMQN

As usually defined, the Ki is the dissociation constant of the complex between target and ligand, obtained from inhibition or displacement. Read a high Ki as a looser hold on the target. `CNc1ccc(-c2nc3ccc(OCCF)cc3s2)cn1`: the result (in test [1]; in the test listed under Mus musculus [2]; in the test filed under Mus musculus [3]; in the test filed under Mus musculus [4]; in the test listed under Mus musculus [5]) was Active. The Ki in test [6] is 10.1 nM.

Consider `CNc1ccc(-c2nc3cc(OCCOCCOCCF)ccc3o2)cn1`, for which the outcome (in test [1]; in the test listed under Mus musculus [2]; in the test listed under Mus musculus [3]; in the test filed under Mus musculus [4]; in the test listed under Mus musculus [5]) was Active. This compound displayed a Ki in test [6] of 76.9 nM.
